Measured values reported in ChEMBL document CHEMBL1770135, “Acylideneoxoindoles: a new class of reversible inhibitors of human transglutaminase 2” (Bioorg Med Chem Lett, 2011).
Calls of active or inactive are those of the source. No cut-off for these calls is given here.

Legend:
[1] = target: T1, Protein-glutamine gamma-glutamyltransferase (Homo sapiens, UniProt P21980); experiment: Inhibition of human transglutaminase 2 using Cbz-Gln-Gly as a substrate by GDH-coupled assay
T1 sequence (P21980 whole entry): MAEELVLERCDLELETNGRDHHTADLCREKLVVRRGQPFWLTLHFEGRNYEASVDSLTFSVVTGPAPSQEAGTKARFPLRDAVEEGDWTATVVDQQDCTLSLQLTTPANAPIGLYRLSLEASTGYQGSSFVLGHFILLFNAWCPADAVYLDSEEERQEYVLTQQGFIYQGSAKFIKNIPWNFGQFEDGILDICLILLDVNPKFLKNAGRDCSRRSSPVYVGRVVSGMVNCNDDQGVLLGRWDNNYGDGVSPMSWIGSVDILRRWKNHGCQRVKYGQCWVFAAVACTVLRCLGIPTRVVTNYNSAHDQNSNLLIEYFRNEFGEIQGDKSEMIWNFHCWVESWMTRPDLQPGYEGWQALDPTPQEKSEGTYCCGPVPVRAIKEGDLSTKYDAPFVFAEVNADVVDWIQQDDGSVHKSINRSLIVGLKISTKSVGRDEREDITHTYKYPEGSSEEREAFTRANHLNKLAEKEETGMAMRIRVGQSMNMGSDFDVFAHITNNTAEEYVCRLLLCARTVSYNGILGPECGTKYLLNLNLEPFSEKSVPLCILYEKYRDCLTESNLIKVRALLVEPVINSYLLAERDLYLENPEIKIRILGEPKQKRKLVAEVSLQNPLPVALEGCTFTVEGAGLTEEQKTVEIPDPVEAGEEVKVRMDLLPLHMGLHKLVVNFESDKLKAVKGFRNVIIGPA
In short: (§1)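 Glutamate dehydrogenase-coupled deamidation assay with human TG2 at 0.5 µM and Cbz-Gln-Gly as acyl donor substrate. […] Ki values were derived from kinetic analysis in a mixed inhibition model, with α taken as the Ki'/Ki ratio. Errors were typically under 10%.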

[2] = target: T1, Protein-glutamine gamma-glutamyltransferase; experiment: Inhibition of human transglutaminase 2 using ZGBC as a substrate after 30 to 60 mins by fluorometric assay
In short: (§2)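 Direct fluorometric assay following TG2-catalysed release of 7-hydroxycoumarin from an ester substrate, with human TG2 at 15 nM. […] Ki and α were derived from a mixed inhibition model, with α as the Ki'/Ki ratio.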

[3] = target: T2, Protein-glutamine gamma-glutamyltransferase (Homo sapiens) (UniProt P21980); experiment: Partial inhibition of human transglutaminase 2 using ZGBC as a substrate after 30 to 60 mins by fluorometric assay; set-up: concentration or dose not given beside the values; in short: as §2
T2 sequence (whole entry): T1 sequence (P21980 whole entry)

[4] = target: T2, Protein-glutamine gamma-glutamyltransferase (Homo sapiens); experiment: Partial inhibition of human transglutaminase 2 using Cbz-Gln-Gly as a substrate by GDH-coupled assay; settings: concentration not given here; in short: as §1
[5] = target: T2, Protein-glutamine gamma-glutamyltransferase (Homo sapiens); settings: 2 to 8 uM

Structure (SMILES)	IC50 [1] [nM]	IC50 [2] [nM]	Ki [1] [nM]	also measured
CN1C(=O)/C(=C/C(=O)c2cccnc2)c2c(Cl)cccc21	4000	11000	4000	
O=C1Nc2c(Br)cccc2/C1=C\C(=O)c1cccnc1	2900	3200		
O=C1Nc2ccccc2/C1=C1\C(=O)Nc2ccccc21 [ISOINDIGO]	8000		41000	
O=C1Nc2c(Cl)cccc2/C1=C\C(=O)c1cccnc1	7300	1600		inhibition [3]: 70%
CC(=O)/C=C1/C(=O)Nc2cc(F)ccc21	11000	20000	5400	
O=C1Nc2ccc(Br)cc2/C1=C\C(=O)c1cccnc1	4800	560	3000	Ki [2]: 680 nM
O=C1Nc2ccc(Oc3ccc4c(c3)C(=O)C(=O)N4)cc2C1=O	25000		3000	
CC(=O)/C=C1/C(=O)Nc2cc(OC(F)(F)F)ccc21	3600	2600		
O=C1Nc2ccccc2C1=O [ISATIN]	> 250000			
CC(=O)/C=C1/C(=O)Nc2ccccc21	11000	19000	10000	
O=C1Nc2ccc(Cl)cc2/C1=C\C(=O)c1cccnc1	6000	1200		
O=C1C(=O)N(CN2C(=O)C(=O)c3ccccc32)c2ccccc21	18000		10000	
O=C1Nc2ccccc2/C1=C\C(=O)c1cccnc1	22000	8500	12000	
Cc1cc(CN2C(=O)C(=O)c3ccccc32)c(C)cc1CN1C(=O)C(=O)c2ccccc21	> 250000			
O=C1Nc2ccccc2/C1=C1/Nc2ccccc2C1=O [INDIRUBIN]	> 100000			
Cc1cc(C)c(CN2C(=O)C(=O)c3ccccc32)cc1CN1C(=O)C(=O)c2ccccc21	40000		11000	
Cc1ccc2c(c1)/C(=C\C(=O)c1cccnc1)C(=O)N2	6300	4500		
O=C1Nc2cccc(Cl)c2/C1=C\C(=O)c1ccccc1	2800	20000	3300	
CC(=O)/C=C1/C(=O)Nc2ccc(Cl)cc21	4300	3700	900	
O=C1Nc2ccc([N+](=O)[O-])cc2/C1=C\C(=O)c1cccnc1	7900	1700		
CC(=O)/C=C1/C(=O)Nc2c(Cl)cccc21	4700	3900		
CN(C)C(=O)CN1C(=O)/C(=C/C(=O)c2cccnc2)c2c(Cl)cccc21	5500	9200		
O=C1Nc2ccc(Cc3ccc4c(c3)C(=O)C(=O)N4)cc2C1=O	30000		15000	

Now those with a lower IC50 [1], led by results:

IC50 [1] [nM]	IC50 [2] [nM]	Ki [1] [nM]	Structure (SMILES)	also measured
800	570		O=C(/C=C1/C(=O)N(c2ccccc2)c2cccc(Cl)c21)c1cccnc1	
1500		700	CC(=O)/C=C1/C(=O)Nc2cccc(Cl)c21	
800	90		O=C1Nc2cccc(Cl)c2/C1=C\C(=O)c1ccc(Cl)cc1	inhibition [3]: 60%
1100	5600		COC(=O)c1cccc(CN2C(=O)/C(=C/C(=O)c3cccnc3)c3c(Cl)cccc32)c1	
1500	360		O=C1Nc2cc(Br)ccc2/C1=C\C(=O)c1cccnc1	inhibition [4]: 35%; inhibition [3]: 65%
1100	3000		Nc1ccc(C(=O)/C=C2/C(=O)Nc3cccc(Cl)c32)cc1	inhibition [3]: 65%
1400	970		O=C1Nc2cccc(Cl)c2/C1=C\C(=O)c1cncc(Br)c1	
1100	1300		COc1ccc(C(=O)/C=C2/C(=O)Nc3cccc(Cl)c32)cc1	
1200	660		COC(=O)c1ccc(CN2C(=O)/C(=C/C(=O)c3cccnc3)c3c(Cl)cccc32)cc1	
1000	1100		COc1cccc(C(=O)/C=C2/C(=O)Nc3cccc(Cl)c32)c1	
1500	360	410	O=C(/C=C1/C(=O)N(Cc2ccccc2)c2cccc(Cl)c21)c1cccnc1	Ki [2]: 1000 nM
900	1700	1300	O=C1Nc2cccc(Cl)c2/C1=C\C(=O)c1cccnc1	
1000	4100		CC(C)CN1C(=O)/C(=C/C(=O)c2cccnc2)c2c(Cl)cccc21	
900	1000	400	O=C1Nc2cccc(Br)c2/C1=C\C(=O)c1cccnc1	Ki [2]: 250 nM
1400	1500		CC(C)N1C(=O)/C(=C/C(=O)c2cccnc2)c2c(Cl)cccc21	
1800	2500		CCOC(=O)CN1C(=O)/C(=C/C(=O)c2cccnc2)c2c(Cl)cccc21	
900	740		COc1ccccc1C(=O)/C=C1/C(=O)Nc2cccc(Cl)c21	
1100	890		O=C1Nc2cccc(Cl)c2/C1=C\C(=O)c1ccccn1	
700	2800		O=C1Nc2cccc(Cl)c2/C1=C\C(=O)c1cccc(Cl)c1	
1500	2900		O=C(/C=C1/C(=O)N(CCc2ccccc2)c2cccc(Cl)c21)c1cccnc1	
1400	1800		Nc1cccc(C(=O)/C=C2/C(=O)Nc3cccc(Cl)c32)c1	
1400	950		COc1ccncc1C(=O)/C=C1/C(=O)Nc2cccc(Cl)c21	inhibition [3]: 50%
2100	6700		O=C(/C=C1/C(=O)N(CC2CCCCC2)c2cccc(Cl)c21)c1cccnc1	
1200	1000		O=C1Nc2cccc(Cl)c2/C1=C\C(=O)c1ccncc1	
1300	1000		O=C(/C=C1/C(=O)N(CCCc2ccccc2)c2cccc(Cl)c21)c1cccnc1	
2100	20000	5300	O=C1Nc2cc(Cl)ccc2/C1=C\C(=O)c1cccnc1	inhibition [4]: 70%; inhibition [5]: Active
